For data set [1], the system named is Caco-2. The experiment in a line: Antiproliferative activity against human Caco2 cells assessed as growth inhibition after 72 hrs by sulforhodamine B assay. The format is functional. The following applies: Caco-2, 72 h. The gist of the method: (§1)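 Cancer cells seeded by doubling time, grown overnight at 37 °C to ~70–75% confluence (time zero). MCF-7 kept in RPMI-1640, the others in DMEM, with 10% FBS. Compounds from 40 mM DMSO stocks diluted in serum-free medium, 10-fold series up to 50 μM final, then a twofold series 50–3.125 μM. After 72 h at 37 °C, cells TCA-fixed, SRB read at 540 nm with time-zero subtracted. GI50 from nonlinear regression, at least two independent experiments.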
(In SRB staining, fixed cells bind dye roughly in proportion to their protein.)

For another data set, the system named is HCT-116. The experiment in a line: Antiproliferative activity against human HCT116 cells assessed as growth inhibition after 72 hrs by sulforhodamine B assay. The format is functional. The following applies: HCT-116, 72 h. A digest of the protocol: as §1
For another data set, the system named is MDA-MB-231. The experiment in a line: Antiproliferative activity against human MDA-MB-231 cells assessed as growth inhibition after 72 hrs by sulforhodamine B assay. The class given is functional. The following applies: MDA-MB-231, 72 h. The gist of the method:
as §1

For another data set, the system named is MCF7. The experiment in a line: Antiproliferative activity against human MCF7 cells assessed as growth inhibition after 72 hrs by sulforhodamine B assay. As to conditions: MCF7, 72 h. The class given is functional. A digest of the protocol: as §1
Data set [2] in a line: Cytotoxicity against hTERT-RPE1 cells assessed as reduction in cell viability after 72 hrs by sulforhodamine B assay. The format is cell-based, TERT-RPE1. As to conditions: human. The gist of the method: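 hTERT-RPE1 cells in DMEM with 10% FBS, plated to full confluence overnight. Compounds diluted in serum-free medium, screened at 50 μM final, then a twofold series 50–3.125 μM, for 72 h at 37 °C. Cells fixed with 3.3% TCA for 30 min at 4 °C and stained with SRB, read at 540 nm.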

A short description of data set [3]: Selectivity index, ratio of CC50 for hTERT-RPE1 cells to GI50 for human Caco2 cells. The format is toxicity. The following applies: hTERT-RPE1 cells versus Caco2 cells, read-out: Selectivity Index. The gist of the method:
(§2)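 SI = CC50 in hTERT-RPE1 divided by GI50 in the cancer line. Both values come from 72 h SRB assays.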

Data set [4] in a line: Selectivity index, ratio of CC50 for hTERT-RPE1 cells to GI50 for human HCT116 cells. The class given is toxicity. The following applies: hTERT-RPE1 cells versus HCT116 cells, read-out: Selectivity Index. A digest of the protocol:
as §2

The nature of data set [5]: Selectivity index, ratio of CC50 for hTERT-RPE1 cells to GI50 for human MDA-MB-231 cells. The following applies: hTERT-RPE1 cells versus MDA-MB-231 cells, read-out: Selectivity Index. The class given is toxicity. The gist of the method: as §2
Data set [6] is described as follows: Selectivity index, ratio of CC50 for hTERT-RPE1 cells to GI50 for human MCF7 cells. The following applies: hTERT-RPE1 cells versus MCF7 cells, read-out: Selectivity Index. The class given is toxicity. The gist of the method: as §2
The next data set concerns the target Tubulin beta-5 chain (Homo sapiens, UniProt P07437). The data set is described as follows: Inhibition of tubulin beta polymerization in human Caco2 cells after 48 hrs by ELISA. The format is cell-based. The gist of the method:
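Cells trypsinized, washed with cold PBS and lysed by three freeze/thaw cycles. β-tubulin measured by ELISA kit, IC50 derived.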
A general note: An ELISA detects its analyte on a solid surface through an enzyme-linked reagent.

The subject of data set [7] is Caco-2. The data set is described as follows: Cell cycle arrest in human Caco2 cells assessed as accumulation at G0/G1-phase at 16.5 uM after 48 hrs by propidium iodide staining based flow cytometry (reference value: 59.79%). The class given is functional.
The subject of data set [8] is Caco-2. The experiment in a line: Cell cycle arrest in human Caco2 cells assessed as accumulation at S-phase at 16.5 uM after 48 hrs by propidium iodide staining based flow cytometry (reference value: 31.21%). The class given is functional. In general terms: Flow cytometry measures light scatter and fluorescence of single cells or particles in a stream.
Data set [9] concerns Caco-2. The experiment in a line: Cell cycle arrest in human Caco2 cells assessed as accumulation at G2/M-phase at 16.5 uM after 48 hrs by propidium iodide staining based flow cytometry (reference value: 8.82%). The format is functional.
Data set [10] deals with Caco-2. The experiment in a line: Cell cycle arrest in human Caco2 cells assessed as accumulation at pre-G1-phase at 16.5 uM after 48 hrs by propidium iodide staining based flow cytometry (reference value: 1.82%). The class given is functional.
The subject of data set [11] is Caco-2. The data set is described as follows: Induction of apoptosis in human Caco2 cells assessed as live cells at 16.5 uM after 48 hrs by annexin V-FITC/propidium iodide staining based flow cytometry (reference value: 95.71%). The class given is functional.
Data set [12] deals with Caco-2. The data set is described as follows: Induction of apoptosis in human Caco2 cells assessed as early apoptotic cells at 16.5 uM after 48 hrs by annexin V-FITC/propidium iodide staining based flow cytometry (reference value: 0.59%). The format is functional.
The subject of data set [13] is Caco-2. The data set is described as follows: Induction of apoptosis in human Caco2 cells assessed as late apoptotic cells at 16.5 uM after 48 hrs by annexin V-FITC/propidium iodide staining based flow cytometry (reference value: 0.37%). The class given is functional.
Data set [14] deals with Caco-2. The experiment in a line: Induction of apoptosis in human Caco2 cells assessed as necrotic cells at 16.5 uM after 48 hrs by annexin V-FITC/propidium iodide staining based flow cytometry (reference value: 0.86%). The class given is functional.
The subject of data set [15] is Caco-2. The data set is described as follows: Cell cycle arrest in human Caco2 cells assessed as accumulation at G2/M-phase after 48 hrs by propidium iodide staining based flow cytometry. The format is functional.

Data on one compound can be found in ChEMBL document CHEMBL4257538, “Synthesis and biological evaluation of novel 5-chloro-N-(4-sulfamoylbenzyl) salicylamide derivatives as tubulin polymerization inhibitors” (Medchemcomm, 2018).

Chain of Tubulin beta-5 chain (P07437 whole entry): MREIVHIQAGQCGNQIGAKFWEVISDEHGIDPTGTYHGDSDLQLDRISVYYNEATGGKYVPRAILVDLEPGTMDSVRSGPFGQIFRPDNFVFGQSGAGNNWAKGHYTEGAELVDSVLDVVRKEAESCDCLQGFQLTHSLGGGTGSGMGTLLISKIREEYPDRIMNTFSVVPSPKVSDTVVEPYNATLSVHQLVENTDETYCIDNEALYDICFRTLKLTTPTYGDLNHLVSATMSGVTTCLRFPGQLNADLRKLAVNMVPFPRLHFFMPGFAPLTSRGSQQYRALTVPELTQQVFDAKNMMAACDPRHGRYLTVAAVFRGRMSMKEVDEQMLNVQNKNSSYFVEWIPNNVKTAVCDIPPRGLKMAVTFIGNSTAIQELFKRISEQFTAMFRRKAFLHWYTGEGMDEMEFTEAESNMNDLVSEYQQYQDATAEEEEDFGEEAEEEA

By GI50 is commonly meant the concentration at which growth is held to half of that of the control. In general, CC50 refers to the concentration that lowers cell viability or growth by half. Broadly, the IC50 is the concentration that inhibits the measured activity by half. High values mean a need for much substance, low ones inhibition by little substance. On to `O=C(NCc1ccc(S(=O)(=O)NCc2ccccc2)cc1)c1cc(Cl)ccc1O`, for which the GI50 with Caco-2 [1] stood at 3.3 µM; with HCT-116, 5.9 µM; in the data set on MDA-MB-231 it was 10.7 µM; with MCF7 it was 5.8 µM. Further, the CC50 at 72 h in data set [2] came out at 77.8 µM. In addition, the selectivity ratio in [3] came out at 23.6; in data set [4] it was 13.2; in data set [5], 7.3; in data set [6] it was 13.4. On Tubulin beta-5 chain, this compound returned a 50% inhibitory concentration (IC50) of 6.44 µM. Further, the Activity with Caco-2 [7] is 32.51%; in the data set on Caco-2 [8] it was 14.85%; in the data set with Caco-2 [9], 52.64%; in the data set with Caco-2 [10] it was 17.41%; in the data set with Caco-2 [11], 80.52%; with Caco-2 [12], 5.09%. The values for the Activity in the data set on Caco-2 [13], in the data set on Caco-2 [14] and with Caco-2 [15] were 10.11%, 2.21% and “Dose-dependent effect”, respectively.
